# Rin1 Abl inh – inhibitors of Rin1-Abl protein binding, primary screen, biochemical, TR-FRET. inhibition, % at 7.35 µM. AID 588664, 2011. hit rate 0.4% among 360,000. Tyrosine-protein kinase ABL1 (Homo sapiens) + Ras and Rab interactor 1 (Homo sapiens), …; in the data active = inhibition above about 5%, passing the limit was not always enough
# PKA-R2B activ – activators of PKA-R2B holoenzyme, primary screen, biochemical, fluorescence polarization, Cy5-IP20, human | cAMP-dependent protein kinase catalytic subunit beta (Homo sapiens) + cAMP-dependent … | PKA-R2B holoenzyme dissociation; R2B truncated from residue 108, S112A mutant; 0% DMSO only, 100% 113 µM cGMP | activation, % at 11.4 µM | hit rate 0.079% among 340,000;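 active = activation above a cutoff set at the mean over all compounds plus 3 SD, cut at about 18% in these data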;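 note: higher means more holoenzyme dissociation and a rise in polarization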
# PKA-R1A activ – activators of PKA-R1A holoenzyme, primary screen, biochemical, fluorescence polarization, Cy5-IP20, bovine R1A, mouse PKAc; PKA-R1A dissociation; scaled: DMSO 0%, 113 µM cGMP 100%; activation, % at 11.4 µM; hit rate 0.083% among 340,000; AID 504707, 2011;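 active = percent activation above the mean of all tested compounds plus 3 SD, cut at about 19% in these data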;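 note: higher means more PKAc released from R1A so a rise in polarization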
# UCH37 DUB inh – inhibitors of human UCH37 deubiquitinase, primary screen, biochemical, Ub-AMC cleavage, fluorescence | purified proteasome/UCH37 | inhibition, % (concentration not given with the values) | Ubiquitin carboxyl-terminal hydrolase isozyme L5 (Homo sapiens), Q9Y5K5 | AID 588478, 2011 | hit rate 0.33% among 330,000;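 active = mean inhibition over replicate wells above about 20%, limit read from the data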
# Target sequence (Q9Y5K5 whole entry, looked up): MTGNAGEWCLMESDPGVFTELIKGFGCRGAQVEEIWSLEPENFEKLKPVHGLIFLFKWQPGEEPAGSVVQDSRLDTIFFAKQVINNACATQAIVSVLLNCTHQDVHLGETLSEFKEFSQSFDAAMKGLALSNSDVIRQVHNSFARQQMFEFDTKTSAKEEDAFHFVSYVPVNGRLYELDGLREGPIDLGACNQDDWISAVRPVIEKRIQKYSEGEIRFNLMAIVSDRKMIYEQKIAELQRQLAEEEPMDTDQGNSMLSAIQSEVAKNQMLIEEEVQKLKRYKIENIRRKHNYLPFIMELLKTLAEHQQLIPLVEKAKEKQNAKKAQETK
#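 assay system = human UCH37 enzyme supplied as purified proteasome complex | amount = proteasome at 0.15 nM in the dispensed enzyme solution | schedule = 30 min compound-proteasome preincubation then 25 min substrate reaction, room temperature | measured by = fluorescence, ex 355 nm, em 460 nm | benchmarks = no-proteasome wells (full inhibition) and compound-free wells (no inhibition)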
# R2B FP artifact – fluorescence polarization artefacts, biochemical, artefact control for PKA-R2B activator project | FP artifact counterscreen | hit rate 6% among 270 | AID 504796, 2011 | activation, % at 11.4 µM | shares compounds with PKA-R2B activ; in the data active = activation above about 20%;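 note: Cy5 labelled IP20 peptide probe with compound but no PKA protein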
# PKA-R2B confirm – activators of PKA-R2B holoenzyme, confirmation, biochemical, fluorescence polarization, human. activation, % at 11.4 µM. shares compounds with PKA-R2B activ. hit rate 9% among 270. PKA-R2B complex, activation; in the data active = activation above about 19%
# R1A FP artifact – FP signal interference without PKA proteins, confirmation, artefact control for PKA-R1A activator project, biochemical, fluorescence polarization, triplicate; activation, % at 11.4 µM; shares compounds with PKA-R1A activ; Cy5-IP20 peptide alone, fluorescence polarization artifact counterscreen; AID 504799, 2011; hit rate 7% among 280;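 active = mean activation over triplicate runs exceeds the adjusted cutoff derived for the parent primary screen, cut at about 19% in these data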;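 note: no PKA protein present so any polarization rise reflects compound interference; higher means stronger polarization artifact and likely false positive in parent screen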
# PKA-R1A act conf – activators of PKA-R1A holoenzyme, confirmation, biochemical, fluorescence polarization, Cy5-IP20, triplicate. shares compounds with PKA-R1A activ. PKA-R1A holoenzyme dissociation. activation, % at 11.4 µM. hit rate 9% among 280;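 active = mean activation over replicate wells exceeds the adjusted hit threshold taken from the earlier primary screen, cut at about 20% in these data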
# UCH37 reconfirm – retest of human UCH37 deubiquitinase inhibitors, confirmation, biochemical, Ub-AMC cleavage rate, fluorescence | shares compounds with UCH37 DUB inh | Proteasome-bound UCH37 | inhibition, % at 20 µM | hit rate 27% among 480;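 active = average inhibition over replicates above about 50%, so the earlier screening hit is confirmed, limit read from the data; inactive = the rest, counted as false positives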;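 note: based on cleavage rate fitted by regression over a 30 min kinetic read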
# Hits are given with their value; n = inactive; x = no result given. Most compounds without a hit are left out; they make up all but 0.79% or so of the library.
SMILES,Rin1 Abl inh,PKA-R2B activ,PKA-R1A activ,UCH37 DUB inh,R1A FP artifact,PKA-R1A act conf,others
NC(=O)SCC(=O)Nc1cccc(Cl)c1,n,n,n,n,x,x,
COC(=O)c1ccccc1NC(=O)C(=O)NCc1ccncc1,n,n,21,n,n,n,
CC(OC(=O)c1ccccc1O)C(=O)Nc1ccc(Cl)cn1 (stereo not given),n,n,19,n,n,n,
CC1(C)CC2C1CCC1(O)CC2(C)CCC1N(O)c1ccc(C(=O)NCCO)cn1 (stereo not given),n,n,n,n,x,x,
Cc1cccc(NC(=O)C2CCCN(S(=O)(=O)c3ccc4c(c3)oc(=O)n4C)C2)c1 (stereo not given),n,n,n,n,x,x,
CC(C)(C)C(=O)NCc1ccc(C(=O)CSc2nnc(C3CC3)n2C2CC2)s1,n,n,20,n,n,n,
CN(C)c1ccc(Cc2ccc(N(C)C)cc2)cc1,n,n,21,n,n,n,
Nc1ncnc2c1nc(Sc1ccc(Cl)cc1)n2[C@@H]1O[C@@H]2COP(=O)(O)O[C@H]2[C@H]1O,n,106,107,n,n,106,R2B FP artifact=n;PKA-R2B confirm=101
C[C@H](CO)N1C[C@H](C)[C@@H](CN(C)C(=O)NC2CCCCC2)OCc2cnnn2CCCC1=O,n,n,n,x,x,x,
CCOc1ccc(-c2nnn(CCC(=O)O)n2)cc1OC,n,n,19,n,n,n,
CCOC(=O)/C(C#N)=C\N(C)C,n,n,n,n,x,x,
O=S(=O)(O)c1cccc2c(N=Nc3ccc(O)c4ncccc34)cccc12,15,21,n,36,x,x,R2B FP artifact=n;PKA-R2B confirm=n;UCH37 reconfirm=n
NS(=O)(=O)c1ccc(NC(=O)COC(=O)c2cn(-c3ccccc3)nc2-c2ccccc2)cc1,n,n,n,n,x,x,
CC(C)NS(=O)(=O)c1cc(C(=O)O)ccc1Cl,n,n,n,n,x,x,
CCCc1cc(=O)n2[nH]c(NCc3c(F)cccc3Cl)nc2n1,n,32,33,n,27,28,R2B FP artifact=27;PKA-R2B confirm=20
COCC(=O)Nc1nc(-c2ccc(C)cc2)c(C)s1,n,n,n,n,x,x,
N/C(CSc1ccc(Cl)cc1)=N\S(=O)(=O)c1ccc(Cl)cc1,n,n,n,n,x,x,
Cc1ccc(NC(=O)C2CC(=O)n3c(nc4ccccc43)N2)cc1C (stereo not given),n,n,19,n,n,n,
N#C/C(=C/c1ccc(N2CCCCC2)o1)C(=O)Nc1ccc(Cl)cc1,n,n,n,n,x,x,
COc1ccc(C(=O)N2CCCC(Nc3ccc(C)c(C)c3)C2)c(OC)n1 (stereo not given),n,n,23,n,n,n,
CCOc1ccc(NC(=O)C2CC(=O)N(C)C(=Nc3ccc4c(c3)OCO4)S2)cc1 (stereo not given),n,n,n,n,x,x,
CC(C)NC(=O)C(=NO)c1ccccc1,x,x,x,n,x,x,
CC(OC(=O)CCOc1ccccc1)C(=O)Nc1ccc(Cl)cn1 (stereo not given),n,n,22,n,n,n,
O=C(COC(=O)C12CC3CC(CC(O)(C3)C1)C2)NC(=O)NCc1ccco1,n,n,n,n,x,x,
CCCC(=O)Nc1nnc(SCC(=O)N2CCCCC2)s1,n,n,19,n,n,n,
SMILES,Rin1 Abl inh,PKA-R2B activ,PKA-R1A activ,UCH37 DUB inh,R1A FP artifact,PKA-R1A act conf,others
C[C@H](CO)N1C[C@H](C)[C@@H](CN(C)Cc2ccc(C(=O)O)cc2)Oc2c(NC(=O)c3ccncc3)cccc2C1=O,n,n,n,n,x,x,
COC(=O)CN1C(=S)N(c2ccc(F)cc2)C(=O)C1CC(=O)Nc1ccc(F)cc1 (stereo not given),n,n,n,n,x,x,
C[C@H]1O[C@@H](O[C@H]2CC[C@@]3(C)C(CC[C@]4(C)C3C=CC3=C5CC(C)(C)CC[C@]5(CO)[C@H](O)C[C@]34C)[C@]2(C)CO)[C@H](O)[C@@H](O[C@@H]2O[C@H](CO)[C@@H](O)[C@H](O)[C@H]2O)[C@H]1O (stereo not given in full),n,n,n,n,x,x,
O=C(Nc1cccc(NC(=O)c2cccnc2Cl)c1)c1ccco1,n,n,n,n,x,x,
COc1cccc(C2C(C(N)=O)=C(C)Nc3nc(-c4ccccc4Cl)nn32)c1 (stereo not given),n,n,19,n,n,n,
O=C(NCc1nc2ccccc2[nH]1)C1=C[C@H](c2ccc(Br)cc2)C[C@H](OCc2ccc(CO)cc2)O1,n,26,35,n,27,27,R2B FP artifact=27;PKA-R2B confirm=22
COc1ccccc1N=Nc1c(C)n[nH]c1C,n,n,19,n,n,n,
CCC1=NN(C(=O)Cc2ccc(OC)cc2)C(O)(C(F)(F)F)C1 (stereo not given),n,n,19,n,n,n,
O=C(CSCc1ccccc1)N1CCN(c2ccccc2)CC1,n,n,19,n,n,n,
COc1ccc(OC)c(C2C(C(=O)c3ccco3)=C(O)C(=O)N2CCN2CCOCC2)c1 (stereo not given),n,n,19,x,n,n,
Nc1nc(SCC(=O)Nc2ccc3c(c2)CCC3)n[nH]1,n,n,19,n,n,n,
CSc1ncccc1C(=O)OCC(=O)NC1CC1,n,n,20,n,n,n,
CC(OC(=O)c1ccco1)C(=O)Nc1ccc(Cl)cn1 (stereo not given),n,n,n,n,x,x,
O=C1C2C3C=CC(C3)C2C(=O)N1CCC(=O)N1CCc2ccccc21 (stereo not given),n,n,23,n,n,n,
CC(C)CC1NC(=O)N(CC(=O)Nc2cccc(Br)c2)C1=O (stereo not given),n,n,n,n,x,x,
COc1ccc(NS(=O)(=O)c2cccc(C(=O)NCCCn3ccnc3)c2)cc1,n,n,n,n,x,x,
Cc1ccc(NC(=O)c2cncc(Br)c2)c([N+](=O)[O-])c1,n,n,23,n,n,n,
O=C(N/N=C/c1cccnc1)c1ccc(O)cc1,n,n,n,x,x,x,
COCc1cc(=O)[nH]c(N=C(N)Nc2ccc(C)cc2C)n1,x,x,x,n,x,x,
O=C1NCCN(CC2CCN(CCC3CCCC3)CC2)C1=O,n,n,n,x,x,x,

# Assay outcomes from PubChem.
